Assay results reported in the RNAGym collection of RNA variant scans (doi:10.1126/science.aae0568).
Variants at the floor of the assay were thinned out.

B1: tRNA (parent)
chain: GUUCCGUUGGCGUAAUGGUAACGCGUCUCCCUCCUAAGGAGAAGACUGCGGGUUCGAGUCCCGUACGGAACG

Variants of: B1
Assay: yeast fitness relative to wild type (ratio to wild type); higher = fitter; tRNA-Arg(CCU), competitive growth, 37 C, YPD
How it was run: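 The tRNA-Arg(CCU) gene variants were made by chemical synthesis with a 3% per-site mutation rate at 69 sites and inserted at the native genomic locus of Saccharomyces cerevisiae. After pooling, the strains were competed in YPD at 37°C for 24 hours in six parallel replicates. Gene amplicons from the start population and each end population were read by 100-nucleotide paired-end sequencing, and Darwinian fitness relative to wild type was taken from genotype frequency changes. Genotypes needed ≥ 100 starting reads, and estimates < 0.5 were set to 0.5.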
For C27G C33A U47A, the yeast fitness was no more than 0.5. Work on C27G C31U A65U A70U yielded a yeast fitness of no more than 0.5. Work on C27G A37G G52U C61U G67A yielded a yeast fitness of no more than 0.5. C27A C31A C49U G58C C62U U64A showed a yeast fitness of no more than 0.5. C27A C34U A42U G50C G58A G68C A69G gave a yeast fitness of no more than 0.5. In the case of C27A C62U A65C, the yeast fitness is reported as 0.63. Work on C27G G48A G51A yielded a yeast fitness of 0.527. In the case of C27G C30G C31U U54C, the yeast fitness is reported as no more than 0.5. With C27G C29A C62U the yeast fitness was 0.647. With C27A C49U the yeast fitness was 0.826. Variant C27A C49A has a yeast fitness of 0.749. For C27A G52U C55A, the yeast fitness was no more than 0.5. With C27A C31A A37C C46G the yeast fitness was no more than 0.5. C27G C55U G67C showed a yeast fitness of no more than 0.5. In the case of C27A G56A, the yeast fitness is reported as 0.707. In the case of C27G C33G G51C C60U C61U, the yeast fitness is reported as no more than 0.5. Variant C27G C30G A43C has a yeast fitness of no more than 0.5. C27A U59A showed a yeast fitness of 0.876. Variant C27A C31G A45C C55U has a yeast fitness of no more than 0.5. Variant C27G G38A G67U has a yeast fitness of no more than 0.5. Variant C27G A36G G63C C66U has a yeast fitness of no more than 0.5. C27G A36U showed a yeast fitness of 0.666. C27G A36G showed a yeast fitness of 0.542. Variant C27G A42C has a yeast fitness of 0.586. C27G A42G gave a yeast fitness of 0.607. With C27G A36U G39C G68C the yeast fitness was 0.533. For C27A C46U, the yeast fitness was 1.05. Work on C27A C46A yielded a yeast fitness of 0.907. Work on C27G C31U yielded a yeast fitness of 0.772. With C27G C31G the yeast fitness was 0.74. With C27G C31A the yeast fitness was 0.501. With C27G C30U G39C A40U G44C U47A G48A U53C C60A the yeast fitness was no more than 0.5. C27G A42C A70U showed a yeast fitness of no more than 0.5. In the case of C27G A42U G52A, the yeast fitness is reported as no more than 0.5. C27G C31U C49G G58C gave a yeast fitness of no more than 0.5. Variant C27G G44C A45G U64G has a yeast fitness of no more than 0.5. In the case of C27G G38A, the yeast fitness is reported as 0.745. In the case of C27A G38C A40U U53A, the yeast fitness is reported as no more than 0.5. C27A C30A U35C C46G gave a yeast fitness of no more than 0.5. With C27A G41A A45U U59G the yeast fitness was no more than 0.5. C27G C46U C60U A69U showed a yeast fitness of no more than 0.5. C27A C29U gave a yeast fitness of 0.766. In the case of C27A C29A, the yeast fitness is reported as 0.589. Variant C27G A42U A43U has a yeast fitness of 0.594. C27A A45U G56A C60U gave a yeast fitness of no more than 0.5. C27G A37C A40G C46U gave a yeast fitness of 0.578. In the case of C27A G63C G68C, the yeast fitness is reported as 0.524. In the case of C27G G44C A45G A65G, the yeast fitness is reported as no more than 0.5. C27G C46G U53G G58C C61A gave a yeast fitness of no more than 0.5. Work on C27G A57U U59C yielded a yeast fitness of 0.508. Work on C27G A37G G39A C61G yielded a yeast fitness of 0.821. C27A C66G gave a yeast fitness of 0.673. In the case of C27A C66U, the yeast fitness is reported as 0.868. C27A C66A gave a yeast fitness of 0.565. C27A G48A showed a yeast fitness of 0.995. C27G C46G U53G G58C G68A showed a yeast fitness of no more than 0.5. Variant C27G C31G C61G A69U has a yeast fitness of 0.55. With C27A G63A the yeast fitness was 0.88. In the case of C27G A36G C66G, the yeast fitness is reported as 0.548. C27A U35C A42U C55A showed a yeast fitness of no more than 0.5. Work on C27G C30A U47C yielded a yeast fitness of 0.535. C27G G39A C46U G67A showed a yeast fitness of 0.581. Work on C27G G48C A57U yielded a yeast fitness of no more than 0.5. C27A C33A A42U gave a yeast fitness of 0.619. C27A U28C showed a yeast fitness of 0.775. With C27G A42C A65C the yeast fitness was no more than 0.5. Variant C27A C33G A45C has a yeast fitness of 0.53. For C27G C29A A43U, the yeast fitness was no more than 0.5. Variant C27A U28A A70U has a yeast fitness of no more than 0.5. C27G A43U A57G showed a yeast fitness of no more than 0.5. C27G C33A A65U showed a yeast fitness of no more than 0.5. C27G G39C C61U showed a yeast fitness of 0.577. C27G C49U C62U A65U showed a yeast fitness of no more than 0.5. C27G A43U U59G G68C gave a yeast fitness of no more than 0.5. C27G A43C C46U C60U gave a yeast fitness of 0.748. For C27G C31U A37G G58C, the yeast fitness was no more than 0.5. With C27A C31A G52A U54C G58C A70G the yeast fitness was no more than 0.5. With C27G A36U A69C the yeast fitness was no more than 0.5. With C27A C60G the yeast fitness was 0.657. Variant C27A G41C A43C A45U has a yeast fitness of no more than 0.5. In the case of C27G C31A C33G C49U G58C, the yeast fitness is reported as no more than 0.5. Work on C27G A65C yielded a yeast fitness of 0.641. In the case of C27A C34U C62U U64C, the yeast fitness is reported as no more than 0.5. Work on C27G C29A G52C yielded a yeast fitness of no more than 0.5. C27G C31A G58C showed a yeast fitness of no more than 0.5. Work on C27G C55A C66U yielded a yeast fitness of 0.545. Variant C27G C46U G50A has a yeast fitness of 0.599. C27A U64A A69C gave a yeast fitness of 0.703. Variant C27G A37U A43G has a yeast fitness of no more than 0.5. In the case of C27G G41A A57C C62A, the yeast fitness is reported as no more than 0.5. Variant C27A C33U G44C A45U G50C G67A has a yeast fitness of no more than 0.5. Work on C27G C29G C46A A65G C66U yielded a yeast fitness of no more than 0.5. Work on C27G A37G U53A yielded a yeast fitness of 0.632. Variant C27G A45G has a yeast fitness of 0.722. Work on C27A C61U G68C yielded a yeast fitness of no more than 0.5. With C27A A45C G68A the yeast fitness was 0.619. Variant C27A U32G C62U A70C has a yeast fitness of 0.547. C27A U35C A42U A69G gave a yeast fitness of no more than 0.5. Work on C27G A40U C55U yielded a yeast fitness of no more than 0.5. With C27A U47C the yeast fitness was 0.975. Work on C27G C66U yielded a yeast fitness of 0.621. In the case of C27G C66A, the yeast fitness is reported as no more than 0.5. Variant C27G C66G has a yeast fitness of 0.579. For C27A G41C A43C, the yeast fitness was 0.504. Work on C27G C33A G48A G51C yielded a yeast fitness of no more than 0.5. Variant C27A U54C has a yeast fitness of 0.991. In the case of C27A U54A, the yeast fitness is reported as 0.727. C27A C30U A57C C62U gave a yeast fitness of no more than 0.5. C27G G39C A69U gave a yeast fitness of 0.566. With C27A C61U the yeast fitness was 0.891. C27A C61G gave a yeast fitness of 0.665. C27G A37C gave a yeast fitness of 0.911. C27A C30G showed a yeast fitness of 0.634. For C27A C30U, the yeast fitness was 0.7. Work on C27G C55G A70U yielded a yeast fitness of 0.617. In the case of C27A A45G G68C, the yeast fitness is reported as no more than 0.5. In the case of C27A U54A A65U C66U, the yeast fitness is reported as no more than 0.5. Variant C27A C33G has a yeast fitness of 0.711. With C27A C33U the yeast fitness was 0.799. Variant C27G C46G A65G has a yeast fitness of 0.631. Work on C27G C34G C55G U59C C60U G67U yielded a yeast fitness of no more than 0.5. With C27G A37U C49G U64C A69C the yeast fitness was no more than 0.5. In the case of C27G A42G U64C, the yeast fitness is reported as no more than 0.5. With C27A C49G U53A C62A the yeast fitness was 0.571. Variant C27G C62G has a yeast fitness of 0.695. For C27G C62A, the yeast fitness was 0.516. C27G C31G U59A gave a yeast fitness of no more than 0.5. C27G C31G U59C gave a yeast fitness of 0.604. For C27A U28A C30G G67A, the yeast fitness was 0.587. For C27G A42U C49U, the yeast fitness was 0.58. In the case of C27G C30U G38C G58A, the yeast fitness is reported as 0.679. C27G C46U C61G G68U gave a yeast fitness of no more than 0.5. C27G A65U G68U showed a yeast fitness of 0.583. Variant C27A G56A A65U C66A has a yeast fitness of no more than 0.5. Variant C27G A43G C49U has a yeast fitness of 0.59. With C27A C31A A69U the yeast fitness was 0.567. For C27G A45U A70C, the yeast fitness was 0.614. In the case of C27A G39C C55G, the yeast fitness is reported as no more than 0.5. Variant C27G A36U G39C A69C has a yeast fitness of 0.548. With C27G C33G G41A A65C the yeast fitness was no more than 0.5. C27G C46A G51A showed a yeast fitness of 0.525. C27A C29U C46A showed a yeast fitness of 0.684. Variant C27A C33U G52C C62G has a yeast fitness of 0.579. C27G C33G G39A C46U C60G gave a yeast fitness of no more than 0.5. Variant C27G C33G has a yeast fitness of 0.524. Work on C27G C33A yielded a yeast fitness of 0.593. With C27G C34A A40G the yeast fitness was 0.644. For C27A G38C G68U, the yeast fitness was no more than 0.5. With C27G C46U A70G the yeast fitness was 0.727. C27G C46U A70C showed a yeast fitness of 0.729. In the case of C27A A57G, the yeast fitness is reported as 0.787. For C27A A57U, the yeast fitness was 0.737. For C27A A57C, the yeast fitness was 0.669. With C27G C29G G51C the yeast fitness was no more than 0.5. C27G C31G U53A G56A G63A gave a yeast fitness of 0.534. Work on C27A C62A yielded a yeast fitness of 0.699. C27G A43U U53C gave a yeast fitness of no more than 0.5. With C27A C30A C66A the yeast fitness was 0.561. In the case of C27G A70G, the yeast fitness is reported as 0.718. Work on C27A C31G C61U yielded a yeast fitness of 0.669. C27G A43C C66A showed a yeast fitness of no more than 0.5. With C27G C49U A65U the yeast fitness was no more than 0.5. Variant C27G A42G A69U has a yeast fitness of no more than 0.5. For C27G A36U C46U G67A, the yeast fitness was 0.54. Variant C27A G44A A69C has a yeast fitness of no more than 0.5. Work on C27G C34G C46U yielded a yeast fitness of 0.65. Work on C27A A45C G50C A65C yielded a yeast fitness of no more than 0.5.
